The nature of one series: In vivo biodistribution. Set-up: species or system mouse. To be noted: for Brain uptake at 2 min after injection / Brain uptake at 60 min after injection: intravenous tracer dose of the metabolite; for Brain concentration at 2 min / Brain concentration at 60 min: intravenous. The procedure, abridged:
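CD-1 mice (20–26 g, male and female) received 370 kBq (10 µCi) of radiotracer in 10% ethanol/90% saline with 0.5% ascorbic acid by tail vein. Mice were killed by cardiac puncture under isoflurane at 2, 60, 120 and 180 min, with 3 animals per time point. Organs were weighed and γ-counted, and percentage dose was calculated against diluted aliquots of the injectate. Separately prepared labelled metabolites were also tested in healthy mice.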

A short description of series [1]: In vivo metabolism in mice. Summed up:
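Healthy mice received 370–555 MBq (10–15 mCi) of radiotracer by tail vein and were killed at 2, 10, 30 or 60 min. Plasma was separated by centrifugation (3,000 rpm, 2 min) and mixed with an equal volume of acetonitrile. After spinning at 5,000 rpm for 5 min, the supernatant was run on C18 HPLC (0.1% TFA water/acetonitrile gradient, 1 mL/min) with radioactivity detection. Metabolites were identified by LC/MS.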

The target in series [2] is Aβ plaques in AD brain sections (Homo sapiens, UniProt P05067). As to the kind of experiment: In vitro autoradiography of postmortem human brain sections. The series is classed as binding. The settings on record: tracer 0.3 nM, 1 h. The procedure, abridged: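 Frozen brains from AD and control subjects were cut into 20-µm sections. Sections were incubated for 1 h with 0.3 nM radiotracer in 40% ethanol. They were then washed twice for 2 min in saturated Li2CO3 in 40% ethanol, once for 2 min in 40% ethanol, and rinsed in water for 30 s. Dried sections were exposed to film for 12–18 h, and the images were digitized.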
Aβ plaques in AD brain sections, sequence (P05067 672-713 limits assumed): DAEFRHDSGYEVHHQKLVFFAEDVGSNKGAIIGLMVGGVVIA

Series [3] has as its target T1, Aβ aggregates in postmortem AD brain homogenates (Homo sapiens, UniProt P05067). In kind it is binding.
The target in series [4] is T1, Aβ aggregates in postmortem AD brain homogenates. Kind of series: Saturation binding of ^18F-AV-45 in postmortem AD brain homogenates. Summed up: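 Gray matter from frozen AD brains was homogenized in PBS, diluted to 50–100 mg/mL and stored at −80°C. Saturation binding was run on 4 different AD brain homogenates. Binding was analysed by Scatchard plot with nonlinear regression, and Bmax was expressed as fmol/mg protein.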

Series [5] can be described thus: Small-animal PET of monkey brain. In kind it is in vivo, rhesus monkey. Summed up: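 A young adult female rhesus monkey (6.65 kg) was intubated and kept under isoflurane, with a hindlimb venous catheter. After a transmission scan, it received 173.9 MBq (4.7 mCi; 71,262 MBq/mmol) of radiotracer in 3 mL of 95% saline/5% ethanol as a 1-min bolus. Emission data were collected for 90 min, corrected for attenuation and scatter, and reconstructed by 3D MAP. Manual volumetric ROIs (striatum, thalamus, cortex, white matter), drawn on the summed 60–90-min image, gave time–activity curves.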

The target of series [6] is T1, Aβ aggregates in postmortem AD brain homogenates. As to the kind of experiment: Competitive binding assay against ^18F-AV-45 in postmortem AD brain homogenates. To be noted: read-out: Inhibition constant (Ki) against binding of ^18F-AV-45 to Aβ aggregates, radioligand ^18F-AV-45, 2 h at 37°C.

T1 sequence (P05067 672-713 limits assumed): as above

Take `CC(=O)N(C)c1ccc(/C=C/c2ccc(OCCOCCOCC[18F])nc2)cc1` [^18F-AV-267]: in “In vivo biodistribution” (healthy mice), the “Brain uptake at 2 min after injection” value came to 3.3 %ID/g and the “Brain uptake at 60 min after injection” value was determined as 1.8 %ID/g.

As to `Nc1ccc(C=Cc2ccc(OCCOCCOCCF)nc2)cc1` [^18F-AV-160], the “Metabolite share in plasma” value in series [1] (mouse plasma, 30 min after intravenous injection of ^18F-AV-45) is listed as “about 48%”. In “In vivo biodistribution” (healthy mice), the “Brain uptake at 2 min after injection” value is 4.5 %ID/g and the “Brain uptake at 60 min after injection” value is listed as 1.8 %ID/g.

As for `CNc1ccc(/C=C/c2ccc(OCCOCCOCC[18F])nc2)cc1` [^18F-AV-45, (E)-4-(2-(6-(2-(2-(2-^18F-fluoroethoxy)ethoxy)ethoxy)pyridin-3-yl)vinyl)-N-methyl benzenamine], in series [2] (AD brain sections), the “Labeling of AD brain sections containing Aβ plaques (autoradiogram)” value was “highly dense labeling”. Besides, the “Labeling of brain sections of control subjects (autoradiogram)” value in series [2] (control subject brain sections) is “no specific labeling”. In series [3] (dissociation from Aβ aggregates, AD brain homogenates), this molecule yielded a Koff of 0.00075 ± 0.0001 s⁻¹. Besides, the “Biologic T1/2 in mouse plasma” value in series [1] (intravenous, estimated) was “less than 30 min”. For the same molecule, the “Parent remaining in plasma” value in series [1] (mouse plasma, 30 min after intravenous injection) worked out at 30%. For the same molecule, in series [4] (average of 4 different AD brain homogenates), the “Bmax (saturation binding), average” value is listed as 8,811 ± 1,643 fmol/mg protein. In addition, in series [4] (representative AD brain homogenate, Figure 2), the “Bmax (saturation binding), representative example” value was 7,215 fmol/mg of protein. In series [5] (healthy rhesus monkey, no Aβ plaques), the “Specific binding or retention in healthy monkey brain” value is reported as “did not display any specific binding or prolonged retention in the brain”. In series [5] (rhesus monkey, intravenous 173.9 MBq), the “Time of peak activity in cortex” value came to 7 min. In addition, the “Injected dose localized in the brain at the peak” value in series [5] (rhesus monkey, intravenous 173.9 MBq, estimated) was “about 4.4 % of the injected dose”. The “Brain concentration at 2 min” value in “In vivo biodistribution” (female healthy mice, 2 min after administration (peak)) turned out to be 6.23 %ID/g; in “In vivo biodistribution” (male healthy mice, 2 min after administration) it was 7.33 %ID/g. For the same molecule, the figures for the “Brain concentration at 60 min” value in the series “In vivo biodistribution” (female healthy mice) and in the series “In vivo biodistribution” (male healthy mice) were 1.84 %ID/g and 1.88 %ID/g, respectively. In addition, the “Initial brain uptake of parent relative to either of its metabolites” value in “In vivo biodistribution” (healthy mice, initial uptake) is recorded as 1.5 fold.

For `CNc1ccc(/C=C/c2ccc(OCCOCCOCCF)nc2)cc1` [^18F-AV-45, (E)-4-(2-(6-(2-(2-(2-^18F-fluoroethoxy)ethoxy)ethoxy)pyridin-3-yl)vinyl)-N-methyl benzenamine], in series [3] (read-out: Kd = Koff/Kon, derived from kinetic measurement), the Kd amounted to 1.31 nM.

The term Ki denotes the dissociation constant of the complex between target and ligand, obtained from inhibition or displacement. Regarding `CC(=O)N(C)c1ccc(/C=C/c2ccc(OCCOCCOCCF)nc2)cc1` [^18F-AV-267], the Ki in series [6] is 398 ± 45 nM.

The record behind these values is article PMC3065020 (Journal of nuclear medicine : official publication, Society …, 2009).
